Measured values published in ChEMBL document CHEMBL4627249, “New modification strategy of matrine as Hsp90 inhibitors based on its specific L conformation for cancer treatment” (Bioorg Med Chem, 2020).
Blank lines part the entries; values can stand above or below the molecule they belong to. The source made the active and inactive calls. The rule behind the calls is not given here.

Columns and labels:
HepG2 = assay: Antiproliferative activity against human HepG2 cells assessed as reduction in cell viability after 48 hrs by MTT assay; type: functional, cell-based; settings: HepG2, 48 h
How it was run: (§1)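 HepG2 or HeLa cells in DMEM with 10% FBS and 1% penicillin-streptomycin were preincubated 24 h (37 °C, 5% CO2). They were then exposed for 48 h to 1, 5, 10, 20, 50 and 100 µM, diluted in medium from DMSO stocks. MTT (5 mg/mL, 20 µL) was added for 4 h, formazan dissolved in DMSO, and A490 read. Each concentration was run in triplicate. IC50 is the mean from dose-response curves of at least three independent experiments; cisplatin was the positive control.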

MDA-MB-231 = assay: Antiproliferative activity against human MDA-MB-231 cells assessed as reduction in cell viability after 48 hrs by MTT assay; type: functional, cell-based; settings: MDA-MB-231, 48 h
[1] = biological target: T1, Heat shock protein HSP90 (Homo sapiens) (UniProt P07900+P08238)
HeLa [2] = assay: Antiproliferative activity against human HeLa cells assessed as reduction in cell viability after 48 hrs by MTT assay; type: functional, cell-based; how it was run: as §1
HeLa [3] = assay: Induction of apoptosis in human HeLa cells assessed as late apoptotic cells at 5 uM after 48 hrs by Annexin V/propidium iodide staining based assay (reference value: 1.75 %); type: functional
How it was run: (§2)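 HeLa cells were seeded at 2 × 10^5 per well in six-well plates and left overnight. They were then treated with 5, 10 or 20 µM for 48 h. Annexin V-FITC/PI staining was done with a commercial kit per its instructions. Early and late apoptotic fractions are given as cumulative percentages relative to untreated control.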

[4] = biological target: T1, Heat shock protein HSP90 (Homo sapiens); assay: Inhibition of Hsp90 in human Hela cells assessed as down regulation of Hsp90 protein expression at 12.5 uM to 50 uM after 48 hrs by Western blot analysis; type: cell-based
How it was run: (§3)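 HeLa cells were treated 48 h with 12.5, 25 or 50 µM, or with DMSO vehicle. Cells were lysed 30 min in RIPA buffer with protease inhibitor cocktail and spun at 12,000 rpm for 15 min at 4 °C. Proteins were run on 6-15% SDS-PAGE and moved to nitrocellulose. Membranes were blocked in 5% non-fat milk in TBS, probed with primary and secondary antibodies, and imaged by chemiluminescence.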

HeLa [5] = assay: Induction of apoptosis in human HeLa cells assessed as necrotic cells at 20 uM after 48 hrs by Annexin V/propidium iodide staining based assay (reference value: 0 %); type: functional; how it was run: as §2
HeLa [6] = assay: Induction of apoptosis in human HeLa cells assessed as accumulation of […] cells at 5 uM after 48 hrs by Annexin V/propidium iodide staining based assay (reference value: 0 %); type: functional; how it was run: as §2
HeLa [7] = assay: Cell cycle arrest in human HeLa cells assessed as accumulation of cells at G2/M phase at 10 uM after 48 hrs by RNase/PI-staining based flow cytometric analysis (reference value: 11.69 %); type: functional
HeLa [8] = assay: Induction of apoptosis in human HeLa cells assessed as increase in cleaved caspase 3 protein expression after 48 hrs by Western blot analysis; type: functional, cell-based; how it was run: as §3
HeLa [9] = assay: Induction of apoptosis in human HeLa cells assessed as early apoptotic cells at 10 uM after 48 hrs by Annexin V/propidium iodide staining based assay (reference value: 3.22 %); type: functional; how it was run: as §2
HeLa [10] = assay: Induction of apoptosis in human HeLa cells assessed as viable cells at 10 uM after 48 hrs by Annexin V/propidium iodide staining based assay (reference value: 95.03 %); type: functional; settings: read-out: Activity; how it was run: as §2
HeLa [11] = assay: Induction of apoptosis in human HeLa cells assessed as early apoptotic cells at 5 uM after 48 hrs by Annexin V/propidium iodide staining based assay (reference value: 3.22 %); type: functional; how it was run: as §2
HeLa [12] = assay: Induction of apoptosis in human HeLa cells assessed as late apoptotic cells at 10 uM after 48 hrs by Annexin V/propidium iodide staining based assay (reference value: 1.75 %); type: functional; how it was run: as §2
HeLa [13] = assay: Induction of apoptosis in human HeLa cells assessed as late apoptotic cells at 20 uM after 48 hrs by Annexin V/propidium iodide staining based assay (reference value: 1.75 %); type: functional; how it was run: as §2
HeLa [14] = assay: Cell cycle arrest in human HeLa cells assessed as accumulation of cells at G0/G1 phase at 20 uM after 48 hrs by RNase/PI-staining based flow cytometric analysis (reference value: 71.07 %); type: functional
HeLa [15] = assay: Cell cycle arrest in human HeLa cells assessed as accumulation of cells at S phase at 5 uM after 48 hrs by RNase/PI-staining based flow cytometric analysis (reference value: 17.24 %); type: functional
HeLa [16] = assay: Induction of apoptosis in human HeLa cells assessed as increase in ratio of Bax to Bcl-2 protein expression 12.5 to 50 uM after 48 hrs by Western blot analysis; type: functional, cell-based; how it was run: as §3
HeLa [17] = assay: Induction of apoptosis in human HeLa cells assessed as decrease in protected caspase 3 protein expression after 48 hrs by Western blot analysis; type: functional, cell-based; how it was run: as §3
HeLa [18] = assay: Induction of apoptosis in human HeLa cells assessed as increase in Bax protein expression after 48 hrs by Western blot analysis; type: functional, cell-based; how it was run: as §3
HeLa [19] = assay: Induction of apoptosis in human HeLa cells assessed as necrotic cells at 10 uM after 48 hrs by Annexin V/propidium iodide staining based assay (reference value: 0 %); type: functional; how it was run: as §2
HeLa [20] = assay: Cell cycle arrest in human HeLa cells assessed as accumulation of cells at G0/G1 phase at 5 uM after 48 hrs by RNase/PI-staining based flow cytometric analysis (reference value: 71.07 %); type: functional
HeLa [21] = assay: Induction of apoptosis in human HeLa cells assessed as viable cells at 20 uM after 48 hrs by Annexin V/propidium iodide staining based assay (reference value: 95.03 %); type: functional; settings: read-out: Activity; how it was run: as §2
HeLa [22] = assay: Induction of apoptosis in human HeLa cells assessed as viable cells at 5 uM after 48 hrs by Annexin V/propidium iodide staining based assay (reference value: 95.03 %); type: functional; settings: read-out: Activity; how it was run: as §2
HeLa [23] = assay: Cell cycle arrest in human HeLa cells assessed as accumulation of cells at G0/G1 phase at 10 uM after 48 hrs by RNase/PI-staining based flow cytometric analysis analysis (reference value: 71.07 %); type: functional
HeLa [24] = assay: Induction of apoptosis in human HeLa cells assessed as decrease in Bcl-2 protein expression after 48 hrs by Western blot analysis; type: functional, cell-based; how it was run: as §3
HeLa [25] = assay: Cell cycle arrest in human HeLa cells assessed as accumulation of cells at S phase at 10 uM after 48 hrs by RNase/PI-staining based flow cytometric analysis (reference value: 17.24 %); type: functional
HeLa [26] = assay: Cell cycle arrest in human HeLa cells assessed as accumulation of cells at S phase after 48 hrs by RNase/PI-staining based flow cytometric analysis; type: functional
HeLa [27] = assay: Cell cycle arrest in human HeLa cells assessed as accumulation of cells at G2/M phase at 20 uM after 48 hrs by RNase/PI-staining based flow cytometric analysis (reference value: 11.69 %); type: functional
HeLa [28] = assay: Cell cycle arrest in human HeLa cells assessed as accumulation of cells at G2/M phase at 5 uM after 48 hrs by RNase/PI-staining based flow cytometric analysis (reference value: 11.69 %); type: functional
HeLa [29] = assay: Cell cycle arrest in human HeLa cells assessed as accumulation of cells at S phase at 20 uM after 48 hrs by RNase/PI-staining based flow cytometric analysis (reference value: 17.24 %); type: functional
HeLa [30] = assay: Induction of apoptosis in human HeLa cells assessed as early apoptotic cells at 20 uM after 48 hrs by Annexin V/propidium iodide staining based assay (reference value: 3.22 %); type: functional; how it was run: as §2

IC50 (HepG2): 51.3 µM
IC50 (MDA-MB-231): 55.2 µM
ΔTm [1]: -1.3 °C
IC50 (HeLa [2]): 33.7 µM
Structure (SMILES): c1ccc(Oc2ccc(/N=C3\CCC[C@@H]4[C@H]5CCCN6CCC[C@@H](CN34)[C@@H]56)cc2)cc1

IC50 (HepG2): > 100 µM
IC50 (MDA-MB-231): > 100 µM
ΔTm [1]: -1.44 °C
IC50 (HeLa [2]): > 100 µM
Structure (SMILES): N#Cc1ccccc1/N=C1\CCC[C@@H]2[C@H]3CCCN4CCC[C@@H](CN12)[C@@H]34

inhibition [4]: Active
IC50 (HepG2): 16.1 µM
IC50 (MDA-MB-231): 22.1 µM
ΔTm [1]: 10.9 °C
IC50 (HeLa [2]): 19.6 µM
Structure (SMILES): Nc1c2c(nc3ccc(C(F)(F)F)cc13)N1C[C@@H]3CCCN4CCC[C@@H]([C@H]34)[C@H]1CC2
Activity (HeLa [3]): 8.79%
Activity (HeLa [5]): 2.62%
Activity (HeLa [6]): 8.79%
Activity (HeLa [7]): 10.86%
Activity (HeLa [8]): Dose-dependent effect
Activity (HeLa [9]): 28.57%
viability at 10 µM (HeLa [10]): 50.1%
Activity (HeLa [11]): 17.51%
Activity (HeLa [12]): 17.3%
Activity (HeLa [13]): 21.17%
Activity (HeLa [14]): 56.95%
Activity (HeLa [15]): 21.64%
Activity (HeLa [16]): Active
Activity (HeLa [17]): Dose-dependent effect
Activity (HeLa [18]): Dose-dependent effect
Activity (HeLa [19]): 4.06%
Activity (HeLa [20]): 65.53%
viability at 20 µM (HeLa [21]): 38.1%
viability at 5 µM (HeLa [22]): 72%
Activity (HeLa [23]): 62.47%
Activity (HeLa [24]): Dose-dependent effect
Activity (HeLa [25]): 26.67%
Activity (HeLa [26]): Dose-dependent effect
Activity (HeLa [27]): 2.93%
Activity (HeLa [28]): 12.83%
Activity (HeLa [29]): 40.12%
Activity (HeLa [30]): 38.07%

IC50 (HepG2): 9.7 µM
IC50 (MDA-MB-231): 9.7 µM
ΔTm [1]: -7.58 °C
IC50 (HeLa [2]): 6.9 µM
Structure (SMILES): Nc1c2c(nc3ccc(Br)cc13)N1C[C@@H]3CCCN4CCC[C@@H]([C@H]34)[C@H]1CC2

IC50 (HepG2): 9.2 µM
IC50 (MDA-MB-231): 16.9 µM
ΔTm [1]: -4.27 °C
IC50 (HeLa [2]): 13.4 µM
Structure (SMILES): Cc1ccc2nc3c(c(N)c2c1)CC[C@@H]1[C@H]2CCCN4CCC[C@@H](CN31)[C@@H]24

IC50 (HepG2): 14.3 µM
IC50 (MDA-MB-231): 22.2 µM
ΔTm [1]: -3.12 °C
IC50 (HeLa [2]): 23.3 µM
Structure (SMILES): Nc1c2c(nc3ccccc13)N1C[C@@H]3CCCN4CCC[C@@H]([C@H]34)[C@H]1CC2

IC50 (HepG2): 35.1 µM
IC50 (MDA-MB-231): 24.4 µM
ΔTm [1]: -0.24 °C
IC50 (HeLa [2]): 69.2 µM
Structure (SMILES): Nc1c2c(nc3ccc([N+](=O)[O-])cc13)N1C[C@@H]3CCCN4CCC[C@@H]([C@H]34)[C@H]1CC2

IC50 (HepG2): 13.1 µM
IC50 (MDA-MB-231): 37.3 µM
ΔTm [1]: -2.3 °C
IC50 (HeLa [2]): 18.8 µM
Structure (SMILES): Nc1c2c(nc3ccc(F)cc13)N1C[C@@H]3CCCN4CCC[C@@H]([C@H]34)[C@H]1CC2

IC50 (HepG2): 97.5 µM
IC50 (MDA-MB-231): > 100 µM
ΔTm [1]: 0 °C
IC50 (HeLa [2]): > 100 µM
Structure (SMILES): CCOc1ccc(/N=C2\CCC[C@@H]3[C@H]4CCCN5CCC[C@@H](CN23)[C@@H]45)cc1
